ChEMBL document CHEMBL1147862, “Studies on synthesis and pharmacological activities of 3,6-disubstituted-1,2,4-triazolo[3,4-b]-1,3,4-thiadiazoles and their dihydro analogues” (2007)

Columns and labels:
Assay type in all cases: functional
[1] = test system: Mus musculus; experiment: Analgesic activity in Swiss mouse assessed as increase in reaction time at 20 mg/kg, po after 30 mins by Eddy's hot plate technique
In short: (§1)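 Swiss mice of either sex, 25–35 g, placed one at a time on a hot plate held at 55 °C. End point is paw licking or jumping, whichever comes first, with a 15 s cut-off to avoid paw injury. Reaction time is recorded and reported as percent increase in reaction time.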

[2] = test system: Mus musculus; experiment: Analgesic activity in Swiss mouse assessed as increase in reaction time at 20 mg/kg, po after 60 mins by Eddy's hot plate technique; in short: as §1
[3] = test system: Mus musculus; experiment: Analgesic activity in Swiss mouse assessed as increase in reaction time at 20 mg/kg, po after 90 mins by Eddy's hot plate technique; in short: as §1
[4] = test system: Candida albicans; experiment: Antifungal activity against Candida albicans at 10 ug/ml by paper disc method; settings: read-out: IZ
[5] = test system: Candida albicans; experiment: Antifungal activity against Candida albicans at 20 ug/ml by paper disc method; settings: read-out: IZ
[6] = test system: Candida albicans; experiment: Antifungal activity against Candida albicans at 30 ug/ml by paper disc method; settings: read-out: IZ
[7] = test system: Aspergillus niger; experiment: Antifungal activity against Aspergillus niger at 10 ug/ml by paper disc method; settings: read-out: IZ
[8] = test system: Aspergillus niger; experiment: Antifungal activity against Aspergillus niger at 20 ug/ml by paper disc method; settings: read-out: IZ
[9] = test system: Aspergillus niger; experiment: Antifungal activity against Aspergillus niger at 30 ug/ml by paper disc method; settings: read-out: IZ
[10] = test system: Escherichia coli; experiment: Antibacterial activity against Escherichia coli at 10 ug/ml by agar plate diffusion technique; settings: read-out: IZ
[11] = test system: Escherichia coli; experiment: Antibacterial activity against Escherichia coli at 20 ug/ml by agar plate diffusion technique; settings: read-out: IZ
[12] = test system: Escherichia coli; experiment: Antibacterial activity against Escherichia coli at 30 ug/ml by agar plate diffusion technique; settings: read-out: IZ
[13] = test system: Pseudomonas aeruginosa; experiment: Antibacterial activity against Pseudomonas aeruginosa at 10 ug/ml by agar plate diffusion technique; settings: read-out: IZ
[14] = test system: Pseudomonas aeruginosa; experiment: Antibacterial activity against Pseudomonas aeruginosa at 20 ug/ml by agar plate diffusion technique; settings: read-out: IZ
[15] = test system: Pseudomonas aeruginosa; experiment: Antibacterial activity against Pseudomonas aeruginosa at 30 ug/ml by agar plate diffusion technique; settings: read-out: IZ
[16] = test system: Bacillus subtilis; experiment: Antibacterial activity against Bacillus subtilis at 10 ug/ml by agar plate diffusion technique; settings: read-out: IZ
[17] = test system: Bacillus subtilis; experiment: Antibacterial activity against Bacillus subtilis at 20 ug/ml by agar plate diffusion technique; settings: read-out: IZ
[18] = test system: Bacillus subtilis; experiment: Antibacterial activity against Bacillus subtilis at 30 ug/ml by agar plate diffusion technique; settings: read-out: IZ
[19] = test system: Staphylococcus aureus; experiment: Antibacterial activity against Staphylococcus aureus at 10 ug/ml by agar plate diffusion technique; settings: read-out: IZ
[20] = test system: Staphylococcus aureus; experiment: Antibacterial activity against Staphylococcus aureus at 20 ug/ml by agar plate diffusion technique; settings: read-out: IZ
[21] = test system: Staphylococcus aureus; experiment: Antibacterial activity against Staphylococcus aureus at 30 ug/ml by agar plate diffusion technique; settings: read-out: IZ
[22] = test system: Rattus norvegicus; experiment: Antiinflammatory activity in Wistar Albino rat assessed as inhibition of carrageenan-induced paw oedema at 20 mg/kg after 1 hr relative to control
In short: (§2)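 Wistar albino rats, 150–200 g, six per group, dosed orally with a 20 mg/kg suspension; control gets 0.1 ml 1% gum acacia. After 30 min, 0.1 ml 1% carrageenan in saline is injected subplantar into the right hind paw. Paw volume is read by plethysmograph at 0–4 h. Inhibition = 100(1 − Vtest/Vcontrol) on mean volume increase.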

[23] = test system: Rattus norvegicus; experiment: Antiinflammatory activity in Wistar Albino rat assessed as inhibition of carrageenan-induced paw oedema at 20 mg/kg after 2 hrs relative to control; in short: as §2
[24] = test system: Rattus norvegicus; experiment: Antiinflammatory activity in Wistar Albino rat assessed as inhibition of carrageenan-induced paw oedema at 20 mg/kg after 3 hrs relative to control; in short: as §2
[25] = test system: Rattus norvegicus; experiment: Antiinflammatory activity in Wistar Albino rat assessed as inhibition of carrageenan-induced paw oedema at 20 mg/kg after 4 hrs relative to control; in short: as §2

Row | SMILES | Activity [1] [%] | Activity [2] [%] | Activity [3] [%] | zone of inhibition at 10 µg/mL [4] [mm] | zone of inhibition at 20 µg/mL [5] [mm] | zone of inhibition at 30 µg/mL [6] [mm] | zone of inhibition at 10 µg/mL [7] [mm] | zone of inhibition at 20 µg/mL [8] [mm] | zone of inhibition at 30 µg/mL [9] [mm] | zone of inhibition at 10 µg/mL [10] [mm] | zone of inhibition at 20 µg/mL [11] [mm] | zone of inhibition at 30 µg/mL [12] [mm] | zone of inhibition at 10 µg/mL [13] [mm] | zone of inhibition at 20 µg/mL [14] [mm] | zone of inhibition at 30 µg/mL [15] [mm] | zone of inhibition at 10 µg/mL [16] [mm] | zone of inhibition at 20 µg/mL [17] [mm] | zone of inhibition at 30 µg/mL [18] [mm] | zone of inhibition at 10 µg/mL [19] [mm] | zone of inhibition at 20 µg/mL [20] [mm] | also measured
1 | COc1ccc(Cl)c(-c2nnc3sc(Cc4c(C)[nH]c5ccc(OC)cc45)nn23)c1 | 19.48 | 28.54 | 35.24 | 4.35 | 8.72 | 11.7 | 4.56 | 8.24 | 12.3 | 4.26 | 7.28 | 12.3 | 4.15 | 7.92 | 12.4 | 4.12 | 7.18 | 11.9 | 4.17 | 8.12 | zone of inhibition at 30 µg/mL [21]: 12.1 mm; inhibition in vivo at 20 mg/kg [22]: 11.3%; inhibition in vivo at 20 mg/kg [23]: 20%; inhibition in vivo at 20 mg/kg [24]: 26.1%; inhibition in vivo at 20 mg/kg [25]: 32.7%
2 | COc1ccc2[nH]c(C)c(Cc3nn4c(-c5ccoc5C)nnc4s3)c2c1 | 9.18 | 23.17 | 33.49 | 5.04 | 9.86 | 13.1 | 5.14 | 9.06 | 12.4 | 5.12 | 9.1 | 13.8 | 4.92 | 8.14 | 14.6 | 4.6 | 8.38 | 13.2 | 4.89 | 9.12 | zone of inhibition at 30 µg/mL [21]: 13.3 mm; inhibition in vivo at 20 mg/kg [22]: 19.7%; inhibition in vivo at 20 mg/kg [23]: 24.8%; inhibition in vivo at 20 mg/kg [24]: 29.4%; inhibition in vivo at 20 mg/kg [25]: 31.2%
3 | COc1ccc2[nH]cc(Cc3nn4c(-c5ccoc5C)nnc4s3)c2c1 | 13.84 | 24.76 | 31.86 | 5.62 | 10.8 | 13.5 | 5.06 | 9.8 | 13.1 | 5.16 | 9.35 | 14.2 | 5.36 | 9.62 | 14.5 | 5.82 | 9.61 | 14.2 | 4.85 | 9.1 | zone of inhibition at 30 µg/mL [21]: 13.3 mm; inhibition in vivo at 20 mg/kg [22]: 16%; inhibition in vivo at 20 mg/kg [23]: 20.1%; inhibition in vivo at 20 mg/kg [24]: 26.1%; inhibition in vivo at 20 mg/kg [25]: 30.8%
4 | COc1ccc2[nH]c(C)c(Cc3nn4c(Cc5ccc(OC)c(OC)c5)nnc4s3)c2c1 | 19.23 | 27.82 | 29.04 | 4.62 | 8.02 | 12.1 | 4.9 | 7.58 | 10.8 | 4.48 | 7.42 | 12.4 | 4.04 | 7.42 | 12.6 | 4.07 | 7.21 | 12.3 | 4.06 | 8.08 | zone of inhibition at 30 µg/mL [21]: 12 mm; inhibition in vivo at 20 mg/kg [22]: 10.5%; inhibition in vivo at 20 mg/kg [23]: 16.2%; inhibition in vivo at 20 mg/kg [24]: 21.4%; inhibition in vivo at 20 mg/kg [25]: 28.4%
5 | COc1ccc(Cl)c(-c2nnc3sc(Cc4c[nH]c5ccccc45)nn23)c1 | 19.48 | 28.32 | 34.24 | 5.86 | 9.48 | 12.5 | 5.1 | 10.1 | 12.9 | 4.78 | 8.12 | 12.4 | 4.12 | 8.16 | 12.2 | 4.33 | 7.6 | 12.3 | 4.8 | 7.59 | zone of inhibition at 30 µg/mL [21]: 12.6 mm; inhibition in vivo at 20 mg/kg [22]: 8.8%; inhibition in vivo at 20 mg/kg [23]: 16.5%; inhibition in vivo at 20 mg/kg [24]: 21.4%; inhibition in vivo at 20 mg/kg [25]: 34.7%
6 | COc1ccc(Cc2nnc3sc(Cc4c[nH]c5ccccc45)nn23)cc1OC | 13.16 | 25 | 31.88 | 4.1 | 7.46 | 10.2 | 5.24 | 9.62 | 11.1 | 4.9 | 8.22 | 12.5 | 4.25 | 8.23 | 12.4 | 4.33 | 7.32 | 12.7 | 4.59 | 7.38 | zone of inhibition at 30 µg/mL [21]: 12.2 mm; inhibition in vivo at 20 mg/kg [22]: 16.1%; inhibition in vivo at 20 mg/kg [23]: 26.8%; inhibition in vivo at 20 mg/kg [24]: 28.3%; inhibition in vivo at 20 mg/kg [25]: 28.5%
